This note sets out measurements from ChEMBL document CHEMBL1141865, “Discovery of 4-heteroarylbicyclo[2.2.2]octyltriazoles as potent and selective inhibitors of 11beta-HSD1: novel therapeutic agents for the treatment of metabolic syndrome” (Bioorg Med Chem Lett, 2005).

Series [1] deals with T1, 11-beta-hydroxysteroid dehydrogenase 1 (Homo sapiens, UniProt P28845). Nature of the series: Inhibitory activity against human 11beta-HSD1.
Target sequence in this assay (P28845 whole entry): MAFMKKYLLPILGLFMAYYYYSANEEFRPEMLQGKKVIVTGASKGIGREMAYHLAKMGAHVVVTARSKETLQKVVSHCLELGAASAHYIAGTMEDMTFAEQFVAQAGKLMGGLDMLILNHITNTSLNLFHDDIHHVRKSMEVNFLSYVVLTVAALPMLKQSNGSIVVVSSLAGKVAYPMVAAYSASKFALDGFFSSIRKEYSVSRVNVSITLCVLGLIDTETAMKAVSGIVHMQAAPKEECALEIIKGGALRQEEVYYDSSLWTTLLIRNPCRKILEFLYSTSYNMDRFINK
The target in series [2] is 11-beta-hydroxysteroid dehydrogenase 1 (Mus musculus, UniProt P50172). Nature of the series: Inhibitory activity against mouse 11beta-HSD1.
Series [3] addresses T2, 11-beta-hydroxysteroid dehydrogenase type 2 (Homo sapiens, UniProt P80365).
T2 sequence (P80365 whole entry): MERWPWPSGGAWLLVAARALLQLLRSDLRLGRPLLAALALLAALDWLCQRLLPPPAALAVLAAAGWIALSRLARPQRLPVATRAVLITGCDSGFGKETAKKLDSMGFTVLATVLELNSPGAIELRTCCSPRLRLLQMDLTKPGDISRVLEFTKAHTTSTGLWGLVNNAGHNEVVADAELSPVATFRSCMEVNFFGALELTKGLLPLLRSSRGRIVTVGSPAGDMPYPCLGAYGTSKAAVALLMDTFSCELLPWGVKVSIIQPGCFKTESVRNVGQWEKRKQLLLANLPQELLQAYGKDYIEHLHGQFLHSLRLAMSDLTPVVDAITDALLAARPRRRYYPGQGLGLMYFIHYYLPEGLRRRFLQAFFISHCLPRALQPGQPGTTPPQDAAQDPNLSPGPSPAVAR
The series can be described thus: Inhibitory activity against human 11beta-HSD2.

Series [4] has as its target T3, 11-beta-hydroxysteroid dehydrogenase type 2 (Mus musculus, UniProt P51661).
T3 sequence (P51661 whole entry): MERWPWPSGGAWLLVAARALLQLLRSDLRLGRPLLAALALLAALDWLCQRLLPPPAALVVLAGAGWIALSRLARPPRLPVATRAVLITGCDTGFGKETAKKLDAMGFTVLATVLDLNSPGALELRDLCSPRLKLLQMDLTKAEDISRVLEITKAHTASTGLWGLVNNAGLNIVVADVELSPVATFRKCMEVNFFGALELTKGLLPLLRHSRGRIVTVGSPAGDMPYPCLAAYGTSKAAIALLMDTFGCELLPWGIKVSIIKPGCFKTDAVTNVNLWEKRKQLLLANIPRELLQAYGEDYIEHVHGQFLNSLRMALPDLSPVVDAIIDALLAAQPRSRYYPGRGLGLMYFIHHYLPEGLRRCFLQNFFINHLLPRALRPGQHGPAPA
Nature of the series: Inhibitory activity against mouse 11beta-HSD2.

Series [5] can be described thus: Plasma clearance in rat. It is filed as ADME, organism-based.
Series [6] in a line: plasma clearance in dog. Format: ADME, organism-based, Canis lupus familiaris.
The nature of series [7]: Half life in mouse. It is filed as ADME, organism-based. Particulars: in vivo.
The nature of series [8]: Half life in rat. Format: ADME, organism-based. Particulars: in vivo.
Series [9] is described as follows: Half life in dog. The note with it: in vivo. Format: ADME, organism-based, Canis lupus familiaris.
Series [10] can be described thus: Oral bioavailability in mouse. Particulars: in vivo. Format: ADME, organism-based.
Series [11] is described as follows: Oral bioavailability in rat. It is filed as ADME, organism-based. Particulars: in vivo.
Series [12] is described as follows: Oral bioavailability in dog. Particulars: in vivo. It is filed as ADME, organism-based, Canis lupus familiaris.
For the next series, the species on record is Rattus norvegicus. Nature of the series: AUC in rat. It is filed as ADME, organism-based, Plasma. The note with it: in vivo.
The species named for another series is Canis familiaris. Nature of the series: AUC in dog. Format: ADME, organism-based, Canis lupus familiaris, Plasma. The note with it: in vivo.
Series [13] is described as follows: (§1) Plasma clearance in mouse. Format: ADME, organism-based. Particulars: plasma.
For series [14], the species on record is Mus musculus. Nature of the series: AUC in mouse. It is filed as ADME, organism-based, Plasma. The note with it: in vivo.
For series [15], the target named is T1, 11-beta-hydroxysteroid dehydrogenase 1. Nature of the series: In vivo inhibition of 11beta-HSD1 at 1 h (10 mg/kg, po) assessed by extent of cortisone to cortisol conversion. It is filed as functional, organism-based. In outline: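 Oral dosing at 10 mg/kg, followed by exogenous [3H]cortisone as the 11β-HSD1 substrate. In vivo enzyme activity is read out as the extent of conversion to [3H]cortisol, reported as % inhibition.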
Target sequence in this assay (P28845 whole entry, looked up): as the sequence (P28845 whole entry) above

The species entered for series [16] is Mus musculus. The series is described as §1. Format: ADME, organism-based. Particulars: in vivo.
Series [17] has as its target T4, 11-beta-hydroxysteroid dehydrogenase type 2 (Homo sapiens) (UniProt P80365).
T4 sequence (whole entry): T2 sequence (P80365 whole entry)
The series can be described thus: Inhibitory activity against human 11beta-HSD2 at 4 uM.

For orientation: IC50 means the point on the concentration scale where inhibition reaches its midpoint. Low readings indicate greater potency, high ones weaker potency. What is called clearance is the volume of plasma or blood freed of the substance per unit of time. High values mean a high capacity for elimination, low ones a low capacity for elimination. What is called half-life is the time needed for the level to fall by half in the phase considered. Low readings indicate rapid decline, high ones slow decline. The term bioavailability denotes dose-corrected exposure relative to a reference, in per cent. By inhibition is commonly meant the percentage by which the read-out fell short of the control.

Chain of 11-beta-hydroxysteroid dehydrogenase 1 (Mus musculus, UniProt P50172) (P50172 whole entry): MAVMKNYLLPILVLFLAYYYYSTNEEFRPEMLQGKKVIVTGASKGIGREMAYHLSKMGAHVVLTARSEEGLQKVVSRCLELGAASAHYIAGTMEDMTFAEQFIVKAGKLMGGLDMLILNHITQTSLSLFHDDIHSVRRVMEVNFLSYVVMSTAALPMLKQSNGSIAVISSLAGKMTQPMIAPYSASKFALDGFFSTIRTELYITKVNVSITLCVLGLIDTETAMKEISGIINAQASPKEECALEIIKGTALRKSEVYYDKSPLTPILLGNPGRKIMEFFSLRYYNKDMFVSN

For `COC(=O)C12CCC(c3nnc4n3CCCCCC4)(CC1)CC2`, the 50% inhibitory concentration (IC50) in [1] was 110 nM; in series [2], 68 nM; in series [3] it was over 4000 nM; in series [4], over 4000 nM.
For `Cn1c(-c2ccccc2OC(F)F)nnc1C12CCC(c3nc(-c4ccc(F)cc4)no3)(CC1)CC2`, the half-inhibitory concentration (IC50) in [2] came to 5.2 nM.
In series [2], `COc1ccc(-c2nnc(C34CCC(c5nc(-c6ccc(F)cc6)no5)(CC3)CC4)n2C)c(Cl)c1` displayed an IC50 of 12 nM.
Regarding `Cn1c(-c2ccccc2C(F)(F)F)nnc1C12CCC(c3nc(-c4ccc(S(=O)(=O)C(F)(F)F)cc4)no3)(CC1)CC2`, the 50% inhibitory concentration (IC50) in series [2] was under 0.98 nM.
On the same count and under the same terms, as for `COc1ccc(-c2noc(C34CCC(c5nnc(-c6ccccc6C(F)(F)F)n5C)(CC3)CC4)n2)cn1`, the figure is 4.5 nM; as for `Cn1c(-c2ccccc2S(C)(=O)=O)nnc1C12CCC(c3nc(-c4ccc(F)cc4)no3)(CC1)CC2`, 29 nM; as for `Cn1c(-c2ccccc2C(F)(F)F)nnc1C12CCC(c3nc(-c4ccc(S(C)(=O)=O)cc4)no3)(CC1)CC2`, 1.8 nM.
The same measure, in the same setting: as for `Cn1c(-c2ccccc2Cl)nnc1C12CCC(c3nc(-c4ccc(F)cc4)no3)(CC1)CC2`, the figure is 3.2 nM.
In series [2], `Cn1c(-c2ccccc2C(F)(F)F)nnc1C12CCC(c3nc(-c4ccc(Cl)cc4)no3)(CC1)CC2` came in with an IC50 of 2 nM.
The same measure, in the same setting: the result for `Cn1c(-c2ccccc2C(F)(F)F)nnc1C12CCC(c3nc(-c4ccc(F)cc4)c[nH]3)(CC1)CC2` reads 2.4 nM.
`Cn1c(-c2ccccc2C(F)(F)F)nnc1C12CCC(c3nc(-c4ccc(C(O)C(F)(F)F)cc4)no3)(CC1)CC2` (stereo not given) registered a 50% inhibitory concentration (IC50) in [2] of under 1 nM.
In turn, `Cn1c(-c2ccccc2C(F)(F)F)nnc1C12CCC(c3noc(-c4ccc(F)cc4)n3)(CC1)CC2` came in with a half-inhibitory concentration (IC50) in [2] of under 1 nM.
Consider `Cc1noc(C23CCC(c4nnc5n4CCCCCC5)(CC2)CC3)n1`, for which the IC50 is 289 nM in [1], 136 nM in series [2], over 4000 nM in [3] and over 4000 nM in [4].
For `COc1cc(O)ccc1-c1nnc(C23CCC(c4nc(-c5ccc(F)cc5)no4)(CC2)CC3)n1C`, in series [2], the concentration for half-maximal inhibition (IC50) came to 2.3 nM.
For `Clc1ccc(-c2noc(C34CCC(c5nnc6n5CCCCCC6)(CC3)CC4)n2)cc1`, the figures for the IC50 in [2] and in series [4] were 17 nM and 4000 nM, respectively.
With `Cn1c(-c2ccccc2C(F)(F)F)nnc1C12CCC(c3nc(-c4ccc(F)cc4)no3)(CC1)CC2`, the clearance was found to be 5.39 mL/min/kg in series [5], 3.51 mL/min/kg in series [6] and 5.88 mL/min/kg in [13]. Besides, the half-life was 17.7 h in series [7], 5.1 h in series [8] and 9.87 h in [9]. The results for the bioavailability in series [10], in series [11] and in [12] were 58%, 83% and 100%, respectively. Also, the IC50 in series [2] stood at 1.9 nM. Besides, the AUC in the series filed under Rattus norvegicus came to 6.2 uMh; in the series listed under Canis familiaris it was 9.55 uMh; in the series listed under Mus musculus [14], 5.7 uMh.
Regarding `Cn1c(-c2ccccc2C(F)(F)F)nnc1C12CCC(c3nc(-c4cccc(S(C)(=O)=O)c4)no3)(CC1)CC2`, the midpoint of inhibition in series [2], the IC50, lay at 9.5 nM.
`Cn1c(-c2ccccc2C(F)(F)F)nnc1C12CCC(c3nnc(-c4ccc(F)cc4)o3)(CC1)CC2` showed an IC50 in series [2] of 5 nM.
Take `CCCCCC12CCC(c3nnc4n3CCCCCC4)(CC1)CC2`: the inhibition in series [15] came to 74%. Besides, the bioavailability in [10] turned out to be 6%. Also, the IC50 is 5 nM in series [1], 3 nM in series [2], 183 nM in [3] and 2100 nM in series [4]. In the series filed under Mus musculus [16], this molecule had a CL of 14.1 mL/min/kg.
The molecule `C1CCCn2c(nnc2C23CCC(c4nc(CC5CC5)no4)(CC2)CC3)CC1` returned an inhibition in series [17] of 61%. Further, the IC50 is 170 nM in series [1], under 3.9 nM in [2] and over 4000 nM in series [4].
In series [2], `Cn1c(-c2ccccc2C(F)(F)F)nnc1C12CCC(c3nc(-c4ccc(=O)n(C)c4)no3)(CC1)CC2` registered a 50% inhibitory concentration (IC50) of 22 nM.
The same measure, in the same setting: the result for `Cn1c(-c2ccccc2C(F)(F)F)nnc1C12CCC(c3n[nH]c(-c4ccc(F)cc4)n3)(CC1)CC2` reads 1.6 nM.
In the case of `CCCCCC12CCC(c3nnc(-c4ccccc4C(F)(F)F)n3C)(CC1)CC2`, the inhibition in series [15] was 99%. The bioavailability in series [10] is 21%. Also, the half-maximal inhibitory concentration (IC50) in [1] stood at 2 nM; in series [2], 3 nM. Moreover, the clearance in series [13] is 273 mL/min/kg.
